ChEMBL document CHEMBL1131215, “Anhydrolide macrolides. 1. Synthesis and antibacterial activity of 2,3-anhydro-6-O-methyl 11,12-carbamate erythromycin A analogues” (1998)
Values after ≈ are worked out from the molar mass of the structure shown.

Legend:
Format in all cases: functional
Staphylococcus aureus [1] = experiment: In vitro antibacterial activity against 6538P strain of Staphylococcus aureus; settings: Staphylococcus aureus
In short: (§1)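 MIC determined by standard agar dilution; values in μg/mL.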

Streptococcus pneumoniae [2] = experiment: In vitro antibacterial activity against ATCC 6303 strain of Streptococcus pneumoniae; settings: Streptococcus pneumoniae, ATCC 6303; in short: as §1
Haemophilus influenzae = experiment: In vitro antibacterial activity against DILL strain of Haemophilus influenzae.; in short: as §1
Streptococcus pyogenes [3] = experiment: In vitro antibacterial activity against PIU 2548 strain of Streptococcus pyogenes; settings: Streptococcus pyogenes; in short: as §1
Streptococcus pneumoniae [4] = experiment: In vitro antibacterial activity against 5649 strain of Streptococcus pneumoniae; settings: Streptococcus pneumoniae; in short: as §1
Streptococcus pneumoniae [5] = experiment: In vitro antibacterial activity against 5979 strain of Streptococcus pneumoniae; in short: as §1
Streptococcus pyogenes [6] = experiment: In vitro antibacterial activity against 930 strain of Streptococcus pyogenes; settings: Streptococcus pyogenes; in short: as §1
[7] = In vitro antibacterial activity against A-5278 strain of Staphylococcus aureus; settings: Staphylococcus aureus; in short: as §1
Staphylococcus aureus [8] = experiment: In vitro antibacterial activity against A5177 strain of Staphylococcus aureus; settings: Staphylococcus aureus; in short: as §1

Structure (SMILES)	MIC (Staphylococcus aureus [1]) [µg/mL]	MIC (Streptococcus pneumoniae [2]) [µg/mL]	MIC (Haemophilus influenzae) [µg/mL]	MIC (Streptococcus pyogenes [3]) [µg/mL]	MIC (Streptococcus pneumoniae [4]) [µg/mL]	MIC (Streptococcus pneumoniae [5]) [µg/mL]	MIC (Streptococcus pyogenes [6]) [µg/mL]	MIC [7] [µg/mL]	MIC (Staphylococcus aureus [8]) [µg/mL]
CC[C@H]1OC(=O)/C(C)=C/[C@H](C)[C@@H](O[C@@H]2O[C@H](C)C[C@H](N(C)C)[C@H]2O)[C@@](C)(OC)C[C@@H](C)C(=O)[C@H](C)[C@H]2N(CCCOc3cccc4cccnc34)C(=O)O[C@]12C	1.56 (≈ 1.99 µM)	< 0.004	8 (≈ 10.2 µM)	0.2 (≈ 0.256 µM)	2 (≈ 2.56 µM)	> 16	–	–	–
CC[C@H]1OC(=O)/C(C)=C/[C@H](C)[C@@H](O[C@@H]2O[C@H](C)C[C@H](N(C)C)[C@H]2O)[C@@](C)(OC)C[C@@H](C)C(=O)[C@H](C)[C@H]2N(CCCOc3ccccc3)C(=O)O[C@]12C	0.39 (≈ 0.534 µM)	–	16 (≈ 21.9 µM)	0.39 (≈ 0.534 µM)	–	–	25 (≈ 34.2 µM)	50 (≈ 68.4 µM)	0.39 (≈ 0.534 µM)
CC[C@H]1OC(=O)/C(C)=C/[C@H](C)[C@@H](O[C@@H]2O[C@H](C)C[C@H](N(C)C)[C@H]2O)[C@@](C)(OC)C[C@@H](C)C(=O)[C@H](C)[C@H]2N(Cc3ccccc3)C(=O)O[C@]12C	0.78 (≈ 1.14 µM)	0.25 (≈ 0.364 µM)	–	0.2 (≈ 0.291 µM)	2 (≈ 2.91 µM)	–	–	–	0.78 (≈ 1.14 µM)
CCOCCCN1C(=O)O[C@]2(C)[C@@H](CC)OC(=O)/C(C)=C/[C@H](C)[C@@H](O[C@@H]3O[C@H](C)C[C@H](N(C)C)[C@H]3O)[C@@](C)(OC)C[C@@H](C)C(=O)[C@H](C)[C@@H]12	1.56 (≈ 2.28 µM)	0.25 (≈ 0.366 µM)	–	0.39 (≈ 0.571 µM)	2 (≈ 2.93 µM)	–	–	–	1.56 (≈ 2.28 µM)
CC[C@H]1OC(=O)/C(C)=C/[C@H](C)[C@@H](O[C@@H]2O[C@H](C)C[C@H](N(C)C)[C@H]2O)[C@@](C)(OC)C[C@@H](C)C(=O)[C@H](C)[C@H]2N(CCc3ccc(C)cc3)C(=O)O[C@]12C	0.39 (≈ 0.545 µM)	0.015 (≈ 0.021 µM)	16 (≈ 22.4 µM)	0.39 (≈ 0.545 µM)	0.25 (≈ 0.35 µM)	16 (≈ 22.4 µM)	12.5 (≈ 17.5 µM)	25 (≈ 35 µM)	0.39 (≈ 0.545 µM)
CC[C@H]1OC(=O)/C(C)=C/[C@H](C)[C@@H](O[C@@H]2O[C@H](C)C[C@H](N(C)C)[C@H]2O)[C@@](C)(OC)C[C@@H](C)C(=O)[C@H](C)[C@H]2N(CCCc3cnc4ccccc4c3)C(=O)O[C@]12C	1.56 (≈ 2.04 µM)	0.25 (≈ 0.326 µM)	32 (≈ 41.8 µM)	0.39 (≈ 0.509 µM)	4 (≈ 5.22 µM)	–	–	–	–

Continued, values first:

MIC (Staphylococcus aureus [1]) [µg/mL]	MIC (Streptococcus pneumoniae [2]) [µg/mL]	MIC (Haemophilus influenzae) [µg/mL]	MIC (Streptococcus pyogenes [3]) [µg/mL]	MIC (Streptococcus pneumoniae [4]) [µg/mL]	MIC (Streptococcus pneumoniae [5]) [µg/mL]	MIC (Streptococcus pyogenes [6]) [µg/mL]	MIC [7] [µg/mL]	MIC (Staphylococcus aureus [8]) [µg/mL]	Structure (SMILES)
6.2 (≈ 8.33 µM)	< 0.004	> 64	0.39 (≈ 0.524 µM)	< 0.004	–	–	–	–	CC[C@H]1OC(=O)/C(C)=C/[C@H](C)[C@@H](O[C@@H]2O[C@H](C)C[C@H](N(C)C)[C@H]2O)[C@@](C)(OC)C[C@@H](C)C(=O)[C@H](C)[C@H]2N(CCCN(C)c3ccccc3)C(=O)O[C@]12C
0.39 (≈ 0.512 µM)	0.12 (≈ 0.158 µM)	32 (≈ 42 µM)	0.2 (≈ 0.263 µM)	1 (≈ 1.31 µM)	8 (≈ 10.5 µM)	3.1 (≈ 4.07 µM)	12.5 (≈ 16.4 µM)	–	CC[C@H]1OC(=O)/C(C)=C/[C@H](C)[C@@H](O[C@@H]2O[C@H](C)C[C@H](N(C)C)[C@H]2O)[C@@](C)(OC)C[C@@H](C)C(=O)[C@H](C)[C@H]2N(CC/C=C\c3ccc(Cl)cc3)C(=O)O[C@]12C
–	1 (≈ 1.1 µM)	–	–	4 (≈ 4.38 µM)	8 (≈ 8.76 µM)	–	–	–	CC[C@H]1OC(=O)/C(C)=C/[C@H](C)[C@@H](O[C@@H]2O[C@H](C)C[C@H](N(C)C)[C@H]2O)[C@@](C)(OC)C[C@@H](C)C(=O)[C@H](C)[C@H]2N(CCc3ccc(OCc4ccccc4)c(OCc4ccccc4)c3)C(=O)O[C@]12C
6.2 (≈ 8.49 µM)	0.03 (≈ 0.0411 µM)	> 64	3.1 (≈ 4.25 µM)	2 (≈ 2.74 µM)	–	50 (≈ 68.5 µM)	–	–	CC[C@H]1OC(=O)/C(C)=C/[C@H](C)[C@@H](O[C@@H]2O[C@H](C)C[C@H](N(C)C)[C@H]2O)[C@@](C)(OC)C[C@@H](C)C(=O)[C@H](C)[C@H]2N(CCNCc3ccccc3)C(=O)O[C@]12C
12.5 (≈ 20 µM)	1 (≈ 1.6 µM)	> 64	1.56 (≈ 2.5 µM)	2 (≈ 3.21 µM)	> 64	–	–	6.2 (≈ 9.94 µM)	CC[C@H]1OC(=O)/C(C)=C/[C@H](C)[C@@H](O[C@@H]2O[C@H](C)C[C@H](N(C)C)[C@H]2O)[C@@](C)(OC)C[C@@H](C)[C@@H]2NCCN3C(=O)O[C@@]1(C)[C@H]3[C@H]2C
1.56 (≈ 2.18 µM)	0.5 (≈ 0.698 µM)	32 (≈ 44.7 µM)	0.2 (≈ 0.279 µM)	2 (≈ 2.79 µM)	–	–	–	0.78 (≈ 1.09 µM)	CC[C@H]1OC(=O)/C(C)=C/[C@H](C)[C@@H](O[C@@H]2O[C@H](C)C[C@H](N(C)C)[C@H]2O)[C@@](C)(OC)C[C@@H](C)C(=O)[C@H](C)[C@H]2N(CCc3ccc(N)cc3)C(=O)O[C@]12C
0.78 (≈ 1.02 µM)	< 0.004	–	0.39 (≈ 0.51 µM)	0.03 (≈ 0.0392 µM)	–	12.5 (≈ 16.3 µM)	50 (≈ 65.3 µM)	–	CC[C@H]1OC(=O)/C(C)=C/[C@H](C)[C@@H](O[C@@H]2O[C@H](C)C[C@H](N(C)C)[C@H]2O)[C@@](C)(OC)C[C@@H](C)C(=O)[C@H](C)[C@H]2N(CCCOc3ccc(Cl)cc3)C(=O)O[C@]12C
